In ChEMBL document CHEMBL1149202, “N-Aryl-gamma-lactams as integrin alphavbeta3 antagonists” (Bioorg Med Chem Lett, 2004):

How the values were obtained:
[1] = target: Integrin alpha-IIb/beta-3 (Homo sapiens, UniProt P05106+P08514); experiment: Affinity for alphaIIb-beta3 integrin; format: protein-complex assay
In short: (§1)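 Purified integrin (αvβ3; αIIbβ3) was bead-coupled overnight at 4 °C. Competitive electrochemiluminescent binding used Ru-labelled vitronectin for αvβ3 and Ru-labelled fibrinogen for αIIbβ3, in pH 7.5 Tris buffer with Ca2+, Mg2+, Mn2+, 1% BSA and 0.05% Tween-20, for 2 h at 25 °C. DMSO serial dilutions were used. Nonspecific binding was taken with excess unlabelled ligand or 5 mM EDTA. Ki came from a four-parameter fit, SD of ≥2 determinations.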

Integrin alpha-V/beta-3 = Integrin alpha-V/beta-3 (Homo sapiens, UniProt P05106+P06756); experiment: Binding affinity towards vitronectin receptor (AlphaV-beta3 integrin).; format: protein-complex assay; in short: as §1
Integrin alpha-V/beta-3, sequence (P05106 27-788 limits assumed): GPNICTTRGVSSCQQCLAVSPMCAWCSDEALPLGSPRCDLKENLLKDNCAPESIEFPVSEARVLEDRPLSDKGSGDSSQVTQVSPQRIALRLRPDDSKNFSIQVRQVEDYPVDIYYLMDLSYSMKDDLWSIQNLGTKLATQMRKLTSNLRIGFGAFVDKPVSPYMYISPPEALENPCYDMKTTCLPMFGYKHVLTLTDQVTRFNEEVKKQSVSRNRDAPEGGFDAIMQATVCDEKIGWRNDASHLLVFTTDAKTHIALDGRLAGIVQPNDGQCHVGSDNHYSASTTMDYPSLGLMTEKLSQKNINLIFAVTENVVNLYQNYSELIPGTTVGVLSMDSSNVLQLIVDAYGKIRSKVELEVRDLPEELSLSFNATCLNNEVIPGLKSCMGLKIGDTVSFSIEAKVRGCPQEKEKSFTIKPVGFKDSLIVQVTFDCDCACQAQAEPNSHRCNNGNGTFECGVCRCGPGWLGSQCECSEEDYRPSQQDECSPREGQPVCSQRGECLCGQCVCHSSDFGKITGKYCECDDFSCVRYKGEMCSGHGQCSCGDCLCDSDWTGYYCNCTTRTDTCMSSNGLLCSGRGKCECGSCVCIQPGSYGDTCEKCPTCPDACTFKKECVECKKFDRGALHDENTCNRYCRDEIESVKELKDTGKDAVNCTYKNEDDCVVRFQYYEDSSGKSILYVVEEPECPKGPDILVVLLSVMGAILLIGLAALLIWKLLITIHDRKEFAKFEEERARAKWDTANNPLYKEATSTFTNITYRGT
Integrin alpha-V/beta-3, sequence (P06756 31-889 limits assumed): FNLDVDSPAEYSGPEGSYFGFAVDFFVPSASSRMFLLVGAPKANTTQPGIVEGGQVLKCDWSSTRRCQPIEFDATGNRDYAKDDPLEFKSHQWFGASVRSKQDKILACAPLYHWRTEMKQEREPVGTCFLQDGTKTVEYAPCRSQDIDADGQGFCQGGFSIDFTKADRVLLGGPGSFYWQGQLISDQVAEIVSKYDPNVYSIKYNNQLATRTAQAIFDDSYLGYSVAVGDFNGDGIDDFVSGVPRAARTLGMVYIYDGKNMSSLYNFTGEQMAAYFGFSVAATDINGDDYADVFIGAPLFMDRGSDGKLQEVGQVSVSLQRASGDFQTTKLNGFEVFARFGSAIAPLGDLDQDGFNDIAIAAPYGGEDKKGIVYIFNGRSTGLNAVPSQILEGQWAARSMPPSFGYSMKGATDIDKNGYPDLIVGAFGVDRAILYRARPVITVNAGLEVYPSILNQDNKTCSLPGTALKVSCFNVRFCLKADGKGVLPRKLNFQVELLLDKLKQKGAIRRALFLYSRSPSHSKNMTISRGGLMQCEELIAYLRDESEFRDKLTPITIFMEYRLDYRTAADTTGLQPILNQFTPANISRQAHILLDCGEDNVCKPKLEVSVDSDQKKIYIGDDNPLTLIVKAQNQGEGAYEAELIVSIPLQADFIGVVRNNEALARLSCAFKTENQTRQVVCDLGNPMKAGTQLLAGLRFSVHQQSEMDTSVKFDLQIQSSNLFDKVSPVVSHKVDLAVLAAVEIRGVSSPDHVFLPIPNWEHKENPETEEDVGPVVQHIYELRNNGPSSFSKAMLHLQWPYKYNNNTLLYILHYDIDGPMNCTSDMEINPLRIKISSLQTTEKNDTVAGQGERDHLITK
Integrin alpha-V/beta-3, sequence (P06756 891-1048 limits assumed): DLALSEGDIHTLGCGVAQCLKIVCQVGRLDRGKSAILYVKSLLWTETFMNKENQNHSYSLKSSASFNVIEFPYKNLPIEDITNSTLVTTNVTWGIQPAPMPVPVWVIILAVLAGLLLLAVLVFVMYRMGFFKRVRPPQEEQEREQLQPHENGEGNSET

Integrin alpha-IIb/beta-3, sequence (P05106 27-788 limits assumed): as the sequence (P05106 27-788 limits assumed) above
Integrin alpha-IIb/beta-3, sequence (P08514 32-887 limits assumed): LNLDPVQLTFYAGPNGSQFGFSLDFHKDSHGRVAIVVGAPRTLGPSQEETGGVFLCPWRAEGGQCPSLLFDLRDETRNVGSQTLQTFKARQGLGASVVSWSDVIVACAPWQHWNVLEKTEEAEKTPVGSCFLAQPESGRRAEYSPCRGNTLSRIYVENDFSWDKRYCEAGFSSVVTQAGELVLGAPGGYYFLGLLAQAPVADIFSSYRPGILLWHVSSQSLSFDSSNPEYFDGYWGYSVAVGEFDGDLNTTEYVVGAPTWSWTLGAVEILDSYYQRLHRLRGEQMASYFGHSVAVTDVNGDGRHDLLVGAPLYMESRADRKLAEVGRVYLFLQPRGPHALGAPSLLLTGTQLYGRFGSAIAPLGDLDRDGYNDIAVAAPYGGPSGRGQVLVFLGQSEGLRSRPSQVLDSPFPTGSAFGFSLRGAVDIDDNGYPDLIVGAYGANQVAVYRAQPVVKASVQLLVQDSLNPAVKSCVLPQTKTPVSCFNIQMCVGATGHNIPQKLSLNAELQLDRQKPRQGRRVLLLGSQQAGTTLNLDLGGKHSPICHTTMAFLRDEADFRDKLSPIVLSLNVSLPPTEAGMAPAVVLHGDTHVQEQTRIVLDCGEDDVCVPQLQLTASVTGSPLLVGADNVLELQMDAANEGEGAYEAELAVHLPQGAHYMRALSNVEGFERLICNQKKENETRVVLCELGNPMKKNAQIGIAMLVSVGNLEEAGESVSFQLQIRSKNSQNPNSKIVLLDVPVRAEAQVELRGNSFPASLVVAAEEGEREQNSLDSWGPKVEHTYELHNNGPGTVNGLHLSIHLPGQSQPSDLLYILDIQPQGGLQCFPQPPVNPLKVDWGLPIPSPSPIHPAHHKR
Integrin alpha-IIb/beta-3, sequence (P08514 891-1039 limits assumed): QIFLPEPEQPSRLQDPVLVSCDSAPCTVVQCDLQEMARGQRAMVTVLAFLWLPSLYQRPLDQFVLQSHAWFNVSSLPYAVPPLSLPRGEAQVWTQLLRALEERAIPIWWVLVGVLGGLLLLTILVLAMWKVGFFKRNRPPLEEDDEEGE

Row | Structure (SMILES) | Ki [1] [nM] | Ki (Integrin alpha-V/beta-3) [nM]
1 | O=C(O)C[C@@H](NC(=O)[C@@H]1CC(=O)N(c2cccc(NC(=O)NCc3ccccc3)c2)C1)c1cccc(F)c1 | > 25000 | 154
2 | O=C(O)CC(NC(=O)C1CC(=O)N(c2cccc(NC(=O)NCc3ccccc3)c2)C1)c1cccnc1 (stereo not drawn) |  | 10.4
3 | O=C(O)CC(NC(=O)C1CC(=O)N(c2cccc(NC(=O)NCc3ccccc3)c2)C1)c1ccccc1 (stereo not drawn) |  | 70.9
4 | O=C(O)CC(NC(=O)C1CC(=O)N(c2cccc(NC(=O)NCc3ccccc3)c2)C1)c1ccc2c(c1)OCO2 (stereo not drawn) |  | 2.4
5 | NC(N)=Nc1ccc(Cl)c(N2CC(C(=O)NC(CC(=O)O)c3cccnc3)CC2=O)c1 (stereo not drawn) |  | 52.7
6 | O=C(O)C[C@H](NC(=O)[C@@H]1CC(=O)N(c2cccc(NC3=NCCCN3)c2)C1)c1ccc2c(c1)OCO2 | 2100 | 0.1
7 | O=C(O)CC(NC(=O)C1CC(=O)N(c2cccc(NC3=NCCCN3)c2)C1)c1cccnc1 (stereo not drawn) |  | 1.4
8 | NC(N)=Nc1ccc(F)c(N2CC(C(=O)NC(CC(=O)O)c3cccnc3)CC2=O)c1 (stereo not drawn) |  | 2.9
9 | O=C(O)CC(NC(=O)C1CC(=O)N(c2cccc(NC(=O)NCc3ccccc3)c2)C1)c1cccc(F)c1 (stereo not drawn) |  | 11.1
10 | O=C(O)CC(NC(=O)C1CC(=O)N(c2cccc(NC3=NCCN3)c2)C1)c1cccnc1 (stereo not drawn) |  | 5.1
11 | N=C(N)Nc1cccc(N2CC(C(=O)NC(CC(=O)O)c3cccnc3)CC2=O)c1 (stereo not drawn) |  | 16.6
12 | O=C(O)C[C@H](NC(=O)[C@@H]1CC(=O)N(c2cccc(NC(=O)NCc3ccccc3)c2)C1)c1cccc(F)c1 | > 25000 | 10
13 | O=C(O)CC(NC(=O)C1CC(=O)N(c2cccc(NC3=NCCCN3)c2)C1)c1ccc2c(c1)OCO2 (stereo not drawn) |  | 0.7
14 | O=C(O)C[C@H](NC(=O)[C@H]1CC(=O)N(c2cccc(NC(=O)NCc3ccccc3)c2)C1)c1cccc(F)c1 | > 25000 | > 1000
15 | O=C(O)C[C@@H](NC(=O)[C@@H]1CC(=O)N(c2cccc(NC3=NCCCN3)c2)C1)c1ccc2c(c1)OCO2 | > 25000 | 7.3
16 | O=C(O)CC(NC(=O)C1CC(=O)N(c2cc(NC3=NCCCN3)ccc2F)C1)c1ccc2c(c1)OCO2 (stereo not drawn) |  | 0.5
17 | O=C(O)C[C@@H](NC(=O)[C@H]1CC(=O)N(c2cccc(NC(=O)NCc3ccccc3)c2)C1)c1cccc(F)c1 | > 25000 | > 1000
